Experimental data as given in publication PMC9366314 (Acta Pharmaceutica Sinica. B, 2022).

Assays:
Type in all cases: cell-based
Gαq/11 = assay: IP1 accumulation assay; details: CHO-M1 cells, mean ± SEM (n = 3)
[1] = system: 92.1 cells (GNAQ Q209L mutation); assay: Cell proliferation inhibition assay; details: 72 h, read-out: Antiproliferation (IC50, μmol/L) 92.1
Summary of the method: (§1)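 Uveal melanoma cells were grown in RPMI-1640 with 10% FBS at 37 °C, 5% CO2. They were resuspended at 3 × 10^3 cells/mL, seeded and left overnight. Cells were exposed to a concentration series of test compound for 72 h. CCK-8 was added for 2–4 h and absorbance read at 450 nm. IC50 values were fitted from the curves and reported as mean ± SEM, n = 3.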

[2] = system: MP41 cells (GNA11 Q209L mutation); assay: Cell proliferation inhibition assay; details: MP41, 72 h, read-out: Antiproliferation (IC50, μmol/L) MP41
Summary of the method: as §1

SMILES | IP1 inhibition at 10 μmol/L (Gαq/11) | IC50 [1] | IC50 [2]
N[C@@H](Cc1c[nH]c2ccccc12)CN1CCn2cc(-c3ccccc3)nc2[C@@H]1CC1CCCCC1 [GQ257] | 33.2 ± 1.3% | 9.6 ± 0.5 µmol/L | 6 ± 0.3 µmol/L
C[C@H](N)CN1CCn2cc(-c3ccccc3)nc2[C@@H]1CC1CCCCC1 [GQ239] | 50.2 ± 5.2% | 11.6 ± 0.6 µmol/L | 6 ± 0.6 µmol/L
CSCC[C@H](N)CN1CCn2cc(-c3ccccc3)nc2[C@@H]1CC1CCCCC1 [GQ247] | 44.5 ± 3.4% | 6 ± 0.3 µmol/L | 5.6 ± 0.2 µmol/L
CC[C@H](C)[C@H](N)CN1CCn2cc(-c3ccccc3)nc2[C@@H]1CC1CCCCC1 [GQ236] | 48.4 ± 2.4% | 9.3 ± 0.5 µmol/L | 10.1 ± 0.2 µmol/L
CC[C@H](C)[C@H](N)C(=O)N1CCn2cc(C3=CCCCC3)nc2[C@@H]1CC1CCCCC1 [GQ228] | 24.8 ± 1.5% | 19 ± 0.6 µmol/L | 11 ± 0.1 µmol/L
NCC[C@H](N)CN1CCn2cc(-c3ccccc3)nc2[C@@H]1CC1CCCCC1 [GQ252] | 35.9 ± 7.3% | 3.5 ± 0.3 µmol/L | 5.2 ± 0.7 µmol/L
CC(C)C[C@@H]1c2nc(-c3ccccc3)cn2CCN1C[C@@H]1CCCN1C [GQ266] | 17.5 ± 1.1% | > 40 µmol/L | > 40 µmol/L
CC[C@H](C)[C@H](N)C(=O)N1CCn2cc(-c3ccoc3)nc2[C@@H]1CC1CCCCC1 [GQ224] | 31.5 ± 6.0% | > 40 µmol/L | > 40 µmol/L
CC[C@H](C)[C@H](N)C(=O)N1CCn2cc(-c3cccs3)nc2[C@@H]1CC1CCCCC1 [GQ225] | 28.7 ± 1.6% | 18.8 ± 1.7 µmol/L | 25.3 ± 0.9 µmol/L
NCCN1CCn2cc(-c3ccccc3)nc2[C@@H]1CC1CCCCC1 [GQ240] | 22.5 ± 4.2% | 9.6 ± 0.6 µmol/L | 7.4 ± 0.3 µmol/L
NCCCC[C@H](N)CN1CCn2cc(-c3ccccc3)nc2[C@@H]1CC1CCCCC1 [GQ254] | 44.2 ± 0.3% | 11.2 ± 0.7 µmol/L | 8 ± 0.6 µmol/L
CC[C@H](N)CN1CCn2cc(-c3ccccc3)nc2[C@@H]1CC1CCCCC1 [GQ241] | 31.3 ± 9.0% | 6.6 ± 0.2 µmol/L | 5.9 ± 0.5 µmol/L
CC(C)(C)[C@H](N)CN1CCn2cc(-c3ccccc3)nc2[C@@H]1CC1CCCCC1 [GQ243] | 41.6 ± 5.8% | 9.6 ± 0.7 µmol/L | 5.7 ± 0.7 µmol/L
N[C@H](CS)CN1CCn2cc(-c3ccccc3)nc2[C@@H]1CC1CCCCC1 [GQ246] | 40.4 ± 7.0% | 15.8 ± 1 µmol/L | 14.9 ± 0.8 µmol/L
CC[C@H](C)[C@H](N)C(=O)N1CCn2cc(C3CCNCC3)nc2[C@@H]1CC1CCCCC1 [GQ230] | 13.7 ± 0.6% | > 40 µmol/L | > 40 µmol/L
CC[C@H](C)[C@H](N)C(=O)N1CCn2cc(C(C)C)nc2[C@@H]1CC1CCCCC1 [GQ234] | 10.8 ± 1.4% | > 40 µmol/L | > 40 µmol/L
CC[C@H](C)[C@H](N)C(=O)N1CCn2cc(C3CCC(F)(F)CC3)nc2[C@@H]1CC1CCCCC1 [GQ233] | 22.2 ± 1.9% | > 40 µmol/L | > 40 µmol/L
N[C@@H](Cc1ccc(O)cc1)CN1CCn2cc(-c3ccccc3)nc2[C@@H]1CC1CCCCC1 [GQ256] | 47.6 ± 5.0% | 8.7 ± 0.7 µmol/L | 9 ± 1.2 µmol/L
CCc1cn2c(n1)[C@H](CC1CCCCC1)N(C(=O)[C@@H](N)[C@@H](C)CC)CC2 [GQ235] | 22.3 ± 1.3% | > 40 µmol/L | > 40 µmol/L
N[C@@H](Cc1ccccc1)CN1CCn2cc(-c3ccccc3)nc2[C@@H]1CC1CCCCC1 [GQ258] | 48.3 ± 6.5% | 11.6 ± 1.4 µmol/L | 7.9 ± 1.5 µmol/L
CN1CCC[C@H]1CN1CCn2cc(-c3ccccc3)nc2[C@@H]1C1CCCCC1 [GQ267] | 8.9 ± 0.8% | > 40 µmol/L | > 40 µmol/L

SMILES | IP1 inhibition at 10 μmol/L (Gαq/11) | IC50 [1] | IC50 [2]
CCC[C@H](N)CN1CCn2cc(-c3ccccc3)nc2[C@@H]1CC1CCCCC1 [GQ242] | 41.0 ± 6.0% | 4.7 ± 0.4 µmol/L | 5 ± 0.1 µmol/L
CC[C@H](C)[C@H](N)C(=O)N1CCn2cc(C3CCCCC3)nc2[C@@H]1CC1CCCCC1 [GQ227] | 18.4 ± 0.9% | 21.6 ± 0.6 µmol/L | 21.2 ± 0.5 µmol/L
C[C@H](O)[C@H](N)CN1CCn2cc(-c3ccccc3)nc2[C@@H]1CC1CCCCC1 [GQ249] | 44.1 ± 3.0% | 11.4 ± 0.3 µmol/L | 5.8 ± 0.6 µmol/L
N[C@@H](CC1CCCCC1)CN1CCn2cc(-c3ccccc3)nc2[C@@H]1CC1CCCCC1 [GQ244] | 45.8 ± 10.5% | 9 ± 1.3 µmol/L | 5.6 ± 0.3 µmol/L
c1ccc(-c2cn3c(n2)[C@H](CC2CCCCC2)N(C[C@@H]2CCCN2)CC3)cc1 [GQ260] | 53.4 ± 7.0% | 11.6 ± 1.2 µmol/L | 6.7 ± 0.6 µmol/L
CC(C)[C@@H]1c2nc(-c3ccccc3)cn2CCN1C[C@@H]1CCCN1C [GQ265] | 13.5 ± 0.5% | > 40 µmol/L | > 40 µmol/L
NCCC[C@H](N)CN1CCn2cc(-c3ccccc3)nc2[C@@H]1CC1CCCCC1 [GQ253] | 32.4 ± 1.0% | 9.7 ± 0.4 µmol/L | 9.2 ± 0.6 µmol/L
N[C@H](CN1CCn2cc(-c3ccccc3)nc2[C@@H]1CC1CCCCC1)C1CCCCC1 [GQ245] | 46.8 ± 8.6% | 5.7 ± 0.1 µmol/L | 5 ± 0.3 µmol/L
CC[C@H](C)[C@H](N)C(=O)N1CCn2cc(-c3cccnc3)nc2[C@@H]1CC1CCCCC1 [GQ221] | 20.0 ± 0.6% | > 40 µmol/L | > 40 µmol/L
N[C@@H](CCO)CN1CCn2cc(-c3ccccc3)nc2[C@@H]1CC1CCCCC1 [GQ250] | 41.8 ± 2.7% | 10.4 ± 0.2 µmol/L | 6.9 ± 1 µmol/L
CC[C@H](C)[C@H](N)C(=O)N1CCn2cc(C3CCC(C)(C)CC3)nc2[C@@H]1CC1CCCCC1 [GQ232] | 10.9 ± 0.7% | 16.1 ± 1 µmol/L | 19.8 ± 0.1 µmol/L
CC[C@H](C)[C@H](N)C(=O)N1CCn2cc(C3CCOCC3)nc2[C@@H]1CC1CCCCC1 [GQ231] | 20.6 ± 2.1% | > 40 µmol/L | > 40 µmol/L
c1ccc(-c2cn3c(n2)[C@H](CC2CCCCC2)N(C[C@@H]2CCCCN2)CC3)cc1 [GQ261] | 27.0 ± 5.1% | 11 ± 0.5 µmol/L | 6.2 ± 0.8 µmol/L
CC(C)[C@H](N)CN1CCn2cc(-c3ccccc3)nc2[C@@H]1CC1CCCCC1 [GQ238] | 34.4 ± 1.7% | 7.3 ± 0.7 µmol/L | 6.2 ± 0.7 µmol/L
N=C(N)NCCC[C@H](N)CN1CCn2cc(-c3ccccc3)nc2[C@@H]1CC1CCCCC1 [GQ255] | 27.7 ± 6.7% | > 40 µmol/L | > 40 µmol/L
CC(C)C[C@H](N)CN1CCn2cc(-c3ccccc3)nc2[C@@H]1CC1CCCCC1 [GQ237] | 43.0 ± 3.3% | 5.8 ± 0.1 µmol/L | 4 ± 1.3 µmol/L
CC[C@H](C)[C@H](N)C(=O)N1CCn2cc(-c3ccncc3)nc2[C@@H]1CC1CCCCC1 [GQ222] | 27.0 ± 5.2% | > 40 µmol/L | > 40 µmol/L
N[C@H](CO)CN1CCn2cc(-c3ccccc3)nc2[C@@H]1CC1CCCCC1 [GQ248] | 49.7 ± 9.5% | 10.9 ± 0.5 µmol/L | 7.9 ± 0.7 µmol/L
CC[C@H](C)[C@H](N)C(=O)N1CCn2cc(-c3ccccn3)nc2[C@@H]1CC1CCCCC1 [GQ220] | 20.8 ± 1.1% | > 40 µmol/L | > 40 µmol/L
CC[C@H](C)[C@H](N)C(=O)N1CCn2cc(-c3ccco3)nc2[C@@H]1CC1CCCCC1 [GQ223] | 16.6 ± 1.2% | > 40 µmol/L | > 40 µmol/L
CC(C)[C@H]1c2nc(-c3ccccc3)cn2CCN1C[C@@H]1CCCN1C [GQ264] | 5.9 ± 1.1% | > 40 µmol/L | > 40 µmol/L
